From ChEMBL document CHEMBL5104216, “Fragment-Sized Thiazoles in Fragment-Based Drug Discovery Campaigns: Friend or Foe?” (ACS Med Chem Lett, 2022) come the findings set out here.

For data set [1], the target named is UDP-N-acetylglucosamine 1-carboxyvinyltransferase (Escherichia coli K-12) (UniProt P0A749). Kind of data set: Inhibition of recombinant Escherichia coli MurA assessed as residual activity at 500 uM using UDP-N-acetylglucosamine as substrate preincubated for 30 mins followed by substrate addition and measured by malachite green based colorimetric assay relative to control. The method in brief: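 E. coli MurA at 500–625 μM with 30 min preincubation before substrate addition. Malachite green colorimetric read-out. Activity threshold was <50% residual activity.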

The target of data set [2] is Replicase polyprotein 1ab (Severe acute respiratory syndrome coronavirus 2) (UniProt P0DTD1). As to the kind of experiment: Inhibition of recombinant SARS-CoV-2 3CLpro expressed in Escherichia coli NiCo21(DE3) assessed as residual activity at 500 uM using DABCYL-KTSAVLQSGFRKME-EDANS as substrate preincubated for 30 mins followed by substrate addition and measured by FRET assay relative to control. The method in brief: (§1)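 Kinetic fluorescence read-out of cleavage of a FRET substrate carrying a DABCYL–EDANS pair. Compounds were tested at 500–625 μM, and <50% residual activity was taken as the activity threshold. To exclude false positives, absorbance at the excitation and emission wavelengths and autofluorescence of the compounds were measured.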

A short description of data set [3]: Redox activity of compound assessed as redox index at 100 uM measured by H2DCFDA assay. Format: physicochemical. Put shortly:
(§2)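 Reactive oxygen species, with or without the reducing agent TCEP, detected with the fluorescent probe H2DCFDA. Compound spectral interference (autofluorescence) checked under the assay conditions.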

Data set [4] in a line: Redox activity of compound assessed as redox index at 100 uM in presence of 100 uM TCEP measured by H2DCFDA assay. In kind it is physicochemical. Put shortly:
as §2

The target in data set [5] is UDP-N-acetylglucosamine 1-carboxyvinyltransferase (Escherichia coli K-12) (UniProt P0A749). As to the kind of experiment: Inhibition of recombinant Escherichia coli MurA assessed as residual activity at 500 uM using UDP-N-acetylglucosamine as substrate and measured by malachite green based colorimetric assay relative to control. Put shortly:
(§3)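 Screened at 500–625 μM with malachite green colorimetric read-out. Activity threshold was <50% residual activity.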

In data set [6] the test system is Mycobacterium tuberculosis. Kind of data set: Inhibition of Mycobacterium tuberculosis MetAP1a assessed as residual activity at 625 uM using L-methionine 7-amido-4-methylcoumarin as fluorogenic substrate and measured by fluorescence based assay. The method in brief: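 Kinetic fluorescence assay in which the enzyme hydrolyses L-methionine 7-amido-4-methylcoumarin to fluorescent 7-amino-4-methylcoumarin. Compounds were tested at 500–625 μM, and activity was called at <50% residual activity. Spectral interference was checked by measuring absorbance at the excitation and emission wavelengths and compound autofluorescence.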

Data set [7] in a line: Redox activity of compound assessed as redox index at 100 uM in presence of 1 mM DTT measured by HRP-PR assay. Format: physicochemical. The method in brief: (§4)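 H2O2 from redox cycling, with or without DTT, detected with horseradish peroxidase-phenol red (HRP-PR).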
Data set [8] in a line: Redox activity of compound assessed as redox index at 10 uM measured by resazurin assay. In kind it is physicochemical. The method in brief: (§5)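 Free radicals formed by redox cycling with DTT detected with resazurin by fluorimetric read-out. Spectral interference checked.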
In general terms: The colour change of resazurin is a common sign of viable cells or microbes.

In data set [9] the target is D-alanine--D-alanine ligase B (Escherichia coli K-12) (UniProt P07862). Kind of data set: Inhibition of recombinant Escherichia coli DdlB assessed as residual activity at 500 uM using D-alanine as substrate incubated for 20 mins and measured by malachite green based colorimetric assay relative to control. The method in brief:
as §3

Data set [10] deals with Replicase polyprotein 1ab (Severe acute respiratory syndrome coronavirus 2) (UniProt P0DTD1). Kind of data set: Inhibition of recombinant SARS-CoV-2 3CLpro expressed in Escherichia coli NiCo21(DE3) assessed as residual activity at 500 uM using DABCYL-KTSAVLQSGFRKME-EDANS as substrate preincubated for 30 mins in presence of 1mM DTT followed by substrate addition and measured by FRET assay relative to control. The method in brief: as §1

Data set [11] is described as follows: Redox activity of compound assessed as redox index at 100 uM measured by HRP-PR assay. Format: physicochemical. Put shortly: as §4
Data set [12] addresses UDP-N-acetylglucosamine 1-carboxyvinyltransferase (Escherichia coli K-12) (UniProt P0A749). As to the kind of experiment: Inhibition of recombinant Escherichia coli MurA assessed as residual activity at 500 uM using UDP-N-acetylglucosamine as substrate preincubated for 30 mins in presence of 1 mM DTT followed by substrate addition and measured by malachite green based colorimetric assay relative to control.

A short description of data set [13]: Redox activity of compound assessed as redox index at 1 uM measured by resazurin assay. Format: physicochemical. The method in brief: as §5
Data set [14] in a line: Aqueous stability of the compound at pH 7.4 measured after 60 mins by spectrophotometric analysis. Format: physicochemical. As to conditions: buffer, pH 7.4, 1 h. Put shortly:
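Followed by spectrophotometry as changes in the compound absorption spectrum over time in 50 mM Tris-HCl pH 7.4, 0.5 mM EDTA, read after 60 min in 96-well microplate format. Compounds with low absorbance were not evaluated.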

Molecules are shown by their SMILES.

UDP-N-acetylglucosamine 1-carboxyvinyltransferase (Escherichia coli K-12), sequence (P0A749 whole entry): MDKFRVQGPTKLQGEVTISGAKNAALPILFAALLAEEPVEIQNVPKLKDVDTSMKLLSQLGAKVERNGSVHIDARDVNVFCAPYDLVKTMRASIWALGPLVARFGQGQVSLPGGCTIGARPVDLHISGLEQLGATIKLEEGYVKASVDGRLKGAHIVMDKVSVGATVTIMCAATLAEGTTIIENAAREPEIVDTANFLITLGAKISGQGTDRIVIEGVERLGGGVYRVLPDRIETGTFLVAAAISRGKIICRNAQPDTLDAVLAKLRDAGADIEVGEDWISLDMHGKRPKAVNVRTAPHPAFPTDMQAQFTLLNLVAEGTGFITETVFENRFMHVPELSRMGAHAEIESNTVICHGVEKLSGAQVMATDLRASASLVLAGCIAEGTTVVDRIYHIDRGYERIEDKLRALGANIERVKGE

Take `O=C(O)c1scnc1Br`: the Activity in data set [1] came to 83.1%; in data set [2], 135%; in data set [5], 99.5%; in data set [6], 122%; in data set [9], 96%; in [10], 80.1%. Further, the Activity in data set [12] amounted to 111%. The Activity_index is 1.1 in data set [3]; 1.1 in [4]; 1 in data set [7]; 0.9 in [8]; 1 in [11]; 0.9 in data set [13]. For the same molecule, in [14], the Stability result was “Stable”.

In the case of `CCOC(=O)c1cnc(Br)s1`, the Activity in [1] was 14.9%; in data set [2], 10.2%; in data set [5], 60.1%; in data set [6], 92.3%; in [9], 90%; in data set [10] it was 66.4%. Moreover, the Activity in [12] amounted to 103%. Besides, the Activity_index worked out at 0.9 in [3]; 1.1 in [4]; 1 in data set [7]; 1 in [8]; 1 in data set [11]; 0.9 in data set [13]. Also, in data set [14], the Stability result is recorded as “Stable”.

Consider `CC(=O)c1nc(C)cs1`, for which the Activity in [1] was 93.9%; in data set [2], 106%; in data set [5], 102%; in data set [6] it was 136%; in [9], 92%; in [10] it was 78.4%. Moreover, in data set [12], the Activity worked out at 93.5%. For the same molecule, the Activity_index is listed as 1 in [3]; 0.8 in data set [4]; 1 in [7]; 0.9 in [8]; 1 in data set [11]; 0.9 in data set [13].

Consider `CCOC(=O)Cc1csc(Br)n1`, for which the Activity in data set [1] was found to be 66.7%; in data set [2], 72%; in data set [5], 86.7%; in data set [6], 89.6%; in data set [9], 95%; in [10], 70.8%. The Activity_index worked out at 1 in data set [3]; 0.9 in data set [4]; 1 in [7]; 0.9 in [8]; 1 in data set [11]; 0.9 in data set [13].

On to `COC(=O)CC(=O)Nc1ncc(Br)s1`, for which the Activity in data set [1] stood at 60.9%; in [2] it was 95.3%; in data set [5] it was 97.9%; in data set [6], 78.2%; in [9], 88%; in data set [10] it was 86%. In addition, the Activity in [12] came out at 107%. Also, the Activity_index in data set [3] came to 1.2; in [4] it was 1; in data set [7], 1; in [8], 0.9; in [11], 1; in [13], 1. In addition, the Stability entry in data set [14] is recorded as “Stable”.

Turning to `Fc1ccc(-c2csc(Br)n2)cc1F`, the Activity was 12% in [1]; 85.1% in data set [2]; 89.1% in data set [5]; 84.4% in [6]; 136% in [9]; 78.9% in data set [10]. The Activity in data set [12] is 81.9%. Also, the Activity_index in data set [3] stood at 0.8; in data set [4] it was 0.9; in data set [7], 1; in data set [8] it was 0.9; in data set [11] it was 1; in [13], 0.9. In [14], the Stability result is “Unstable”.

With `Cc1csc(N)n1`, the Activity in data set [1] amounted to 93.3%; in data set [2], 96.7%; in data set [5], 99.3%; in data set [6] it was 123%; in [9], 90%; in [10], 82.4%. Further, the Activity in [12] was determined as 102%. Besides, the Activity_index in data set [3] was 1; in data set [4], 0.8; in data set [7], 1; in data set [8] it was 1; in [11] it was 1; in data set [13] it was 0.9. Also, the Stability entry in data set [14] is “Stable”.

Turning to `CCOC(=O)Cc1csc(N)n1`, the Activity in data set [1] is 66.3%; in [2] it was 103%; in [5] it was 85.5%; in data set [6], 132%; in data set [9], 94%; in [10], 82.1%. Also, the Activity in [12] was 88.1%. In addition, the Activity_index in data set [3] is 1.2; in [4], 1; in data set [7] it was 1; in [8], 1; in data set [11], 1; in data set [13], 0.9. Further, the Stability entry in data set [14] is recorded as “Stable”.

For `O=C(O)c1nc(Br)cs1`, the Activity in [1] worked out at 90%; in [2], 88.3%; in data set [5] it was 97.3%; in data set [6], 111%; in [9] it was 84%; in data set [10] it was 85.1%. Besides, the Activity in data set [12] was 106%. For the same molecule, the Activity_index is reported as 1 in data set [3]; 0.9 in data set [4]; 1 in data set [7]; 0.9 in data set [8]; 1 in data set [11]; 0.9 in data set [13].

For the molecule `CNc1nnc(C(F)(F)F)s1`, the Activity in data set [1] amounted to 113%; in [2], 147%; in data set [5] it was 99.5%; in data set [6], 101%; in data set [9], 98%; in data set [10], 82.3%. For the same molecule, the Activity in data set [12] is 102%. Also, the Activity_index in data set [3] was 1.2; in data set [4], 1.1; in data set [7] it was 1; in data set [8], 1; in data set [11], 1; in data set [13], 1. Besides, in data set [14], the Stability entry was “Stable”.

With `O=C(O)Cc1csc(Br)n1`, the Activity in data set [1] was determined as 72.1%; in [2], 77.1%; in data set [5], 105%; in data set [6], 86.1%; in data set [9], 103%; in data set [10], 68.6%. For the same molecule, the Activity in data set [12] was 106%. Moreover, the Activity_index in data set [3] was found to be 0.9; in data set [4], 1; in data set [7] it was 1; in [8] it was 1; in [11] it was 1; in [13], 0.9.

As for `Brc1cscn1`, the Activity is 106% in data set [1]; 91.4% in data set [2]; 100% in data set [5]; 83.5% in [6]; 97% in data set [9]; 80.1% in data set [10]. Moreover, the Activity in [12] was found to be 102%. Also, the Activity_index in [3] came out at 0.8; in data set [4], 0.8; in [7], 1; in [8], 1; in [11], 1; in data set [13] it was 0.9.
